PfM18AAP inh-1 – PfM18AAP enzyme inhibition | recombinant PfM18AAP, H-Glu-NHMec fluorogenic cleavage | inhibition, % at 7.35 µM | hit rate 1.2% among 290,000;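 active means inhibition above the campaign mean inhibition over all tested compounds plus 3 SD, cut at about 28% in these data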;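 further: 0% = plate median of test compound wells and 100% = 2 mM ZnCl2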
sPLA2-III inh – Inhibits HGIII-sPLA2 liposome hydrolysis, primary screen; AID 743126; inhibition, % at 12.2 µM; hit rate 0.56% among 370,000; Q9NZ20; QFRET BODIPY PC-A2 liposome hydrolysis, fluorescence;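 active means inhibition above mean plus 3 SD of compounds lying within the high and low control bounds, cut at about 19% in these data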;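 further: 0% = median of test compound wells and 100% = no enzyme DMSO wells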
VIM-2 inh – blocks Pseudomonas aeruginosa VIM-2 metallo-beta-lactamase; purified VIM-2, nitrocefin hydrolysis, epi-absorbance fluorescence; inhibition, % at 5.6 µM; hit rate 0.89% among 290,000;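 active means inhibition above the mean of all tested compounds plus 3 SD, cutoff set per screening run, cut at about 7.5% in these data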;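 further: red hydrolysis product quenches plate fluorescence so inhibitors raise well fluorescence; 0% = enzyme with DMSO and 100% = DMSO without enzyme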
IMP-1 inhibitor – blocks Pseudomonas aeruginosa IMP-1 metallo-beta-lactamase. AID 1556. purified IMP-1, nitrocefin hydrolysis, epi-absorbance fluorescence. hit rate 0.45% among 290,000. inhibition, % at 5.6 µM;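 active means inhibition above the mean plus 3 SD of all compounds in the same screening run, cut at about 4.5% in these data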;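 further: 0% = IMP-1 with DMSO and 100% = DMSO wells lacking enzyme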
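Test system: recombinant IMP-1 enzyme, purified / Medium: HEPES buffer pH 7.1 with ZnSO4 and Brij 35 / Doses: single dose, 5.6 µM / Times: 25 °C, 15 min preincubation, 25 min reaction / Detection: Epi-absorbance via hydrolysed-nitrocefin quenching of white-plate fluorescence, 480/530 nm, EDTA stop / Evaluation: percent inhibition from optical density relative to buffer-blank wells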
PfM18AAP inh-2 – PfM18AAP inhibition, confirmation; AID 2170; shares compounds with PfM18AAP inh-1; recombinant PfM18AAP, H-Glu-NHMec fluorogenic cleavage; inhibition, % at 7.35 µM; hit rate 28% among 2,400;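 active means mean inhibition over replicate wells above the hit cutoff set for the earlier primary screen, cut at about 29% in these data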;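 further: 0% = median of test compound wells and 100% = 2 mM ZnCl2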
CTSL1 confirm – Cathepsin L (human) inhibition, confirmation | shares compounds with PfM18AAP inh-1 | purified cathepsin L1, Z-Leu-Arg-MCA fluorescence | inhibition, % at 5.96 µM | 2,400 tested, under 10 active | AID 2178;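 active means average inhibition across replicates above the hit cutoff set in the earlier primary screen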;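 further: 0% = median of test compound wells and 100% = Z-Phe-Ala-diazomethylketone 1 µM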
Target sequence (P07711 whole entry, looked up): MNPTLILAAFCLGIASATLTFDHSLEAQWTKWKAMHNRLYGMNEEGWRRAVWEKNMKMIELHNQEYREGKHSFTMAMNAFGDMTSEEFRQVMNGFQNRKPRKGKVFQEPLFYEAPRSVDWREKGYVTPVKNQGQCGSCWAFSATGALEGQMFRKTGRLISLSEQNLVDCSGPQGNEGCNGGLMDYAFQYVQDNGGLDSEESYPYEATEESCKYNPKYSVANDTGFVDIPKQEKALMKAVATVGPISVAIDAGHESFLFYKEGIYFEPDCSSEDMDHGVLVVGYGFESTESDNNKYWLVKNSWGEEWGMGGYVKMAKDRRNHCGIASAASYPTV
* hit, by the source's call; nt = not tested or not shown. The list is not random: actives were taken first. Their share in the collection is about 2.4%.

SMILES	PfM18AAP inh-1	sPLA2-III inh	VIM-2 inh	IMP-1 inhibitor	PfM18AAP inh-2	CTSL1 confirm
COc1ccc(NC(=S)Nc2ccccc2)c(OC)c1	-6	4	1	1	nt	nt
COC(=O)[C@]12CCCCC=C1N(Cc1ccc(OC)cc1)C(=O)[C@@H]2CC(=O)N1CCCCC1	nt	-2	nt	nt	nt	nt
CC(=O)Nc1ccc(S(=O)(=O)NNc2ccc([N+](=O)[O-])cc2)cc1	46*	0	0	-4	-13	2
COC(=O)[C@@]12C[C@@H](CC(=O)N3CCOCC3)C(=O)N(Cc3cccc4ccccc34)C1=CCC(C)(C)C2	nt	-14	nt	nt	nt	nt
O=C(Cc1ccc(F)cc1)Nc1nccs1	-2	-6	-2	-2	nt	nt
COc1cccc(/C=N/N2C(=O)CSC2=S)c1O	32*	-4	-3	1	26	0
COc1ccccc1Cn1nc(C(=O)O)c2ccccc2c1=O	4	3	1	-1	nt	nt
Cc1oc2c(O)c(O)ccc2c(=O)c1-c1cnn(-c2ccccc2)c1	32*	3	1	-1	27	-2
O=c1ccc2[n+]([O-])c3ccc(O)cc3oc-2c1	39*	-12	-3	-3	-37	4
CC(=O)NC1=NC(=O)/C(=C/c2cc(C)n(-c3cccc(C(=O)O)c3)c2C)S1	33*	-6	0	-3	-33	-3
Cc1ccn2cc(-c3ccc(O)c(O)c3)nc2c1	72*	17	-1	-5	51*	-8
CCOc1ccc(NC(=S)NNC(=S)Nc2cccc(C(F)(F)F)c2)cc1	15	-4	-4	-2	nt	nt
Cc1ccc(N2CN(Cc3cccnc3)CNC2=S)c(C)c1	-5	8	1	0	nt	nt
CCOC(=O)c1cc(C)sc1NC(=O)CN1CCN(C(=O)C2CCCO2)CC1 (centres undefined)	2	8	0	0	nt	nt
CC(=O)Oc1ccc2c(=O)c(Oc3ccccc3)c(C)oc2c1OC(C)=O	44*	0	2	-2	19	-7
CN(C)S(=O)(=O)c1cccc(NC(=S)N/N=C/c2ccc(O)c(O)c2O)c1	49*	-5	1	-2	40*	1
CCN(CC)C(=O)C1=C(C)N(Cc2ccc(F)cc2)C(=O)C(CC(=O)NC(c2ccccc2)c2ccccc2)C1 (centres undefined)	nt	-10	nt	nt	nt	nt
CCOc1ccc(S(=O)(=O)Nc2ccc(O)c(Sc3ncn[nH]3)c2)cc1	54*	-95	-2	-1	27	-2
COc1cccc(C(=O)NC2CC3CCCC(C2)N3CC(=O)Nc2ccc(N(C)C)cc2)c1 (centres undefined)	-4	1	-2	-6	nt	nt
Cc1noc(C)c1C(=O)NNc1ccc(C(C)C)cc1	14	6	-1	-3	nt	nt
Cc1ccccc1NC(=O)c1sc2nc(N3CCOCC3)c3c(c2c1N)CCCC3	41*	2	1	-2	26	3
COc1ccc(Nc2nc(NN)nc(C)c2[N+](=O)[O-])cc1	52*	0	-6	-3	22	-1
CCOC(=O)Cc1nc(N2CCN(Cc3cccc4c3OCO4)CC2)c2c(C)c(C(=O)OCC)sc2n1	nt	-10	nt	nt	nt	nt
Cc1ccc(NC(=O)Nn2cnnc2)cc1Cl	69*	2	-2	-3	54*	-2
Cc1nnc(N/N=C/c2c(Cl)cccc2Cl)n1N	51*	1	1	0	-52	4
SMILES	PfM18AAP inh-1	sPLA2-III inh	VIM-2 inh	IMP-1 inhibitor	PfM18AAP inh-2	CTSL1 confirm
COC(=O)c1ccc(S(=O)(=O)N2CCC(NC(=O)COc3ccc(F)cc3)CC2)cc1	nt	10	nt	nt	nt	nt
O=C(NNc1ccc(Cl)nn1)c1ccc(Cl)cc1	38*	10	0	-4	-4	-2
CC(COc1ccc(F)cc1)CN1CCC(C(O)(c2ccccc2)c2ccccc2)CC1 (centres undefined)	nt	-11	nt	nt	nt	nt
O=C(N/N=C/c1ccc(-c2ccc([N+](=O)[O-])cc2)o1)[C@H]1C[C@@H]1c1ccccc1	32*	-1	0	0	-37	3
COc1ccc(C(=O)NCc2nnc(SCC(=O)Nc3nnc(C)s3)o2)cc1	35*	-4	-4	-2	-30	-1
C[C@H]1[C@@H](OC(=O)NCc2ccc(C(F)(F)F)cc2)CC[C@@]23CCCN2C(=O)CCC[C@@H]13	nt	2	nt	nt	nt	nt
CCCCOc1ccc(/C=c2\sc3ncnn3c2=O)cc1	76*	-12	2	-1	4	-1
CCN(CC)C(=O)c1cccc(-c2csc(C(O)(c3ccccc3)C(F)(F)F)n2)c1 (centres undefined)	nt	-28	nt	nt	nt	nt
Cc1ncc(CO)c(/C=N/NC(=O)c2cc(O)c(O)c(O)c2)c1O	58*	nt	-1	24*	36*	-4
COc1ccc(/C=N/n2c(SC)nnc2-c2ccccc2)cc1C	6	-25	7	-3	nt	nt
CNC(=S)Nc1ccc(C)cc1	7	5	-5	-1	nt	nt
O=S1(=O)N[C@H](Cc2ccccc2)COc2cc(F)ccc21	nt	-7	nt	nt	nt	nt
CC1(C(=O)NS(=O)(=O)c2ccc(C#N)cc2)CCN1C(=O)c1cccc2ccccc12 (centres undefined)	nt	2	nt	nt	nt	nt
CC(=O)c1cccc(N=c2scc(-c3ccc(S(=O)(=O)N4CCOCC4)cc3)n2CCO)c1	51*	-13	3	0	-35	0
COC(=O)CC[C@H](/C=C/C(=O)OC(C)(C)C)Sc1ccc(C(C)(C)C)cc1	nt	7	nt	nt	nt	nt
Cc1ccccc1C(=O)NC1CCCCN(Cc2cccc(Cl)c2)C1=O (centres undefined)	nt	2	nt	nt	nt	nt
COc1cccc(NC(=S)N(C)C2CCN(C)CC2)c1	1	-1	-2	-1	nt	nt
Cc1c(NC(=O)COC(=O)c2ccccc2Cl)c(=O)n(-c2ccccc2)n1C	-1	-8	-2	-3	nt	nt
O=c1c(-c2ccc([N+](=O)[O-])cc2)coc2c(O)c(O)ccc12	45*	13	2	-5	25	-2
O=C(O)CCNc1cc2ccccc2cc1C(=O)O	35*	-2	2	0	-4	-3
O=C(Nn1cnnc1)c1ccc(Cl)c(Cl)c1	52*	0	-2	-4	50*	2
O=S(=O)(Nn1c(O)c(C=C2N=c3ccccc3=N2)sc1=S)c1ccccc1	25	-33	-4	-5	nt	nt
Cc1ccccc1C(=O)NCCCn1ccnc1	-2	2	-4	-3	nt	nt
CCOC(=O)[C@]12CCCC=C1N(Cc1ccc(Cl)cc1Cl)C(=O)[C@H](CC(=O)NCc1cccs1)C2	nt	-6	nt	nt	nt	nt
COc1ccccc1OC(=O)CCc1nc2ccccc2s1	38*	-1	-3	-3	-9	-1
SMILES	PfM18AAP inh-1	sPLA2-III inh	VIM-2 inh	IMP-1 inhibitor	PfM18AAP inh-2	CTSL1 confirm
COc1ccc(-n2cc(-c3ccc(Cl)cc3)[nH]c2=S)cc1	-1	0	-3	-3	nt	nt
Cc1cc(C(=O)N/N=C/c2ccc3c(c2)OCO3)c(C)o1	-10	-4	0	0	nt	nt
Fc1ccccc1/C=N/Nc1ncnc2nc[nH]c12	33*	10	5	1	-28	3
Cc1cc(C)nc(SSc2nc(C)cc(C)n2)n1	61*	4	-2	-4	28	5
CCCCCCn1c(SCC(=O)OC)nc2c1c(=O)[nH]c(=O)n2C	48*	-4	-1	-2	23	-5
Cc1ccc(N=C2C(=O)Nc3ccccc32)cc1	1	0	-2	-2	nt	nt

Screening results (PubChem)
